# Most compounds without a hit are left out; they make up all but 1.6% or so of the library.
# Rpn11 block: blocks the human proteasome subunit Rpn11. AID 588493. human 26S proteasome, Ub4-pepOG fluorescence polarization; 20S core pre-blocked with epoxomicin. O00487. calls only at 20 µM. hit rate 0.59% among 360,000;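 active = inhibition at 20 µM, scaled to each plate's controls, above about 33%, limit read from the data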
# PKA-R1A act: PKA-R1A complex activation; P00514+P68181; PKA-R1A dissociation, Cy5-IP20 fluorescence polarization; scaled: DMSO 0%, 113 µM cGMP 100%; activation, % at 11.4 µM; hit rate 0.083% among 340,000; AID 504707;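 active = percent activation above the mean of all tested compounds plus 3 SD, cut at about 19% in these data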;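 note: higher means more PKAc released from R1A so a rise in polarization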
# CSN inh: blocks human CSN-mediated cullin deneddylation. hit rate 0.38% among 360,000. inhibition, % at 12.5 µM. Purified CSN, SCF-Nedd8-OG deneddylation, fluorescence polarization;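 active = pattern-corrected inhibition above about 35%, with an unprinted fluorescence ratio check between 0.5 and 1.5, limit read from the data, passing the limit was not always enough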;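 note: 0% = enzyme with substrate and 100% = substrate without enzyme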
#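 Assay system: purified human Csn5 enzyme expressed in HEK293T cells; Input: 0.24 nM Csn5 enzyme, final concentration; Reagent: 10 nM SCFSkp2-Nedd8OG; Compound dosing: 12.5 µM single point; Times: reaction 90 min, room temperature; Technique: fluorescence polarization readout.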
# PKA-R2B activ: activates the human PKA-R2B holoenzyme complex; PKA-R2B holoenzyme dissociation, Cy5-IP20 fluorescence polarization; R2B truncated from residue 108, S112A mutant; 0% DMSO only, 100% 113 µM cGMP; activation, % at 11.4 µM; hit rate 0.079% among 340,000; AID 504700;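 active = activation above a cutoff set at the mean over all compounds plus 3 SD, cut at about 18% in these data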;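 note: higher means more holoenzyme dissociation and a rise in polarization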
# HNF4A DNA FP: change in binding of human HNF4 alpha to DNA. P41235. HNF4a-FITC DNA binding, fluorescence polarization, 1 h. activity change, % at 10 µM. hit rate 0.3% among 360,000; in the data active = activity change above about 30%, passing the limit was not always enough
# TPT1 inh: inhibitors of Candida albicans tRNA 2'-phosphotransferase TPT1; inhibition, % at 5 µM; hit rate 0.81% among 300,000; recombinant caTPT1, FP RNA substrate dephosphorylation;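 active = inhibition above the mean of all tested compounds plus 3 SD, set per screening campaign, cut at about 24% in these data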;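 note: plate controls were DMSO alone for no effect and ferristatin control at 100 nM for full effect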
# CSN deneddyl val: validation of inhibitors of human CSN-mediated cullin deneddylation; shares compounds with CSN inh; Csn5 deneddylation of SCF-Nedd8OG, fluorescence polarization, 90 min; inhibition, % at 16.6 µM; hit rate 62% among 540; AID 720654; in the data active = inhibition above about 50%;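 note: 0% = DMSO with enzyme and 100% = no enzyme wells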
# MMP2 cntr CSN: MMP-2 (human) inhibition, counter-screen for CSN hits; shares compounds with CSN inh; recombinant MMP-2, FRET substrate fluorescence, 60 min; inhibition, % at 16.6 µM; hit rate 33% among 540; AID 720655;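 active = corrected plate-normalized z-score of 5 or more, or -5 or less, or inhibition of 15% or more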;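 note: plate controls were DMSO wells with enzyme for no effect and buffer wells lacking MMP-2 for full effect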
# Target sequence (P08253 whole entry, looked up): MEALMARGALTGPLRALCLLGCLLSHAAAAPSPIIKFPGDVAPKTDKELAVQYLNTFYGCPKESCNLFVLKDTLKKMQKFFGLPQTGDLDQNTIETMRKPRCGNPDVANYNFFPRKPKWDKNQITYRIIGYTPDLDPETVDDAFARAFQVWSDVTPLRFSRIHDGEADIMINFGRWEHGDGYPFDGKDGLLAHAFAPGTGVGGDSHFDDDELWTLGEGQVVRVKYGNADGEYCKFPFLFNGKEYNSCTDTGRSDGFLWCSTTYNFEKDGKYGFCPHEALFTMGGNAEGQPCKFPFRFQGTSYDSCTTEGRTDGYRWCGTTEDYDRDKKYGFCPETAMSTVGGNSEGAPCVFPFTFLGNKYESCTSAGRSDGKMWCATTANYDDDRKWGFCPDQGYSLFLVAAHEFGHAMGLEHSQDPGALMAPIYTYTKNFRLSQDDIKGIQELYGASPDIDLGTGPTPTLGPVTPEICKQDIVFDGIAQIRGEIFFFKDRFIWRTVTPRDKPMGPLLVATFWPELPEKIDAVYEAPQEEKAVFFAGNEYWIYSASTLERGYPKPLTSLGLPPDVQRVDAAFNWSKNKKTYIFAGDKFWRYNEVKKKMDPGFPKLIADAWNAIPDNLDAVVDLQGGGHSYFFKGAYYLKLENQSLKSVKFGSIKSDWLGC
# Thrombin counter: blocks bovine thrombin in a CSN deneddylation counter-screen. shares compounds with CSN inh. bovine thrombin cleavage of Ub4-pepOG, fluorescence polarization. inhibition, % at 16.6 µM. hit rate 49% among 540. AID 720656;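 active = inhibition at or above a set limit, with a fluorescence interference ratio between 0.5 and a set maximum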
# * marks the source's active call; other numbers are inactive results; i = inactive; x = no result shown; + = active, no number.
SMILES,Rpn11 block,PKA-R1A act,CSN inh,PKA-R2B activ,HNF4A DNA FP,TPT1 inh,CSN deneddyl val,MMP2 cntr CSN,Thrombin counter
N#C/C(=C\c1ccco1)c1nc2ccccc2s1,i,-8,1,-3,7,10,x,x,x
CC1(C)CC[C@]2(C(=O)n3ccnc3)CC[C@]3(C)[C@H](C(=O)C=C4[C@@]5(C)C=C(C#N)C(=O)C(C)(C)[C@@H]5CC[C@]43C)[C@@H]2C1,i,-2,39*,-2,-19,x,56*,0,8
CCOc1ccc(N(C)S(=O)(=O)c2cc(-c3cc(C)no3)ccc2CC)cc1,i,16,0,4,0,-1,x,x,x
CCCc1ccc(O)c(N=Cc2cc(Br)cc(OCC)c2O)c1,i,5,38*,5,11,6,89*,-5,46*
O=C(Cn1nnc(-c2ccc(Cl)cc2)n1)N1CCN(C(=O)c2ccco2)CC1,i,4,-6,-10,-2,x,x,x,x
NC1=NC(=O)/C(=C\c2ccco2)S1,i,2,36*,7,-21,-2,70*,17*,-6
Cc1ccc(/C=C2\SC(=S)N(CC3CCCO3)C2=O)o1 (stereo unspecified),x,-3,74*,5,16,24,103*,33*,34*
Cc1ccsc1CNC1CCCCC1,i,0,3,-2,-1,-3,x,x,x
CCOC(=O)c1ccc(NS(=O)(=O)c2c(N)[nH]c(=O)[nH]c2=O)cc1,i,4,4,-4,-1,-5,x,x,x
O=C(O)c1cccc(-n2c(/C=C/c3ccccc3)nc3ccccc3c2=O)c1,i,-8,2,10,-2,-2,x,x,x
CN(C)c1ccc(/C=C/c2cc[n+](C)cc2)cc1,x,2,51*,6,68*,11,55*,-34*,58*
C[N+]1=C(/C=C/Nc2ccccc2Cl)C(C)(C)c2ccccc21,i,-5,5,-2,6,-4,x,x,x
CCCCC(NC(=O)Cc1c(C)c2cc3c(C)c(C)oc3c(C)c2oc1=O)C(=O)O (stereo unspecified),i,-11,2,3,1,-3,x,x,x
N#Cc1c(N2CCCC(O)C2)nc(N)c2c(N)nc3c(c12)CC(=O)N3C12CC3CC(CC(C3)C1)C2 (stereo unspecified),i,-3,52*,6,28,7,93*,4,-43
O=C(CCN1C(=O)/C(=C/c2ccco2)SC1=S)Nc1ccc(O)cc1C(=O)O,i,2,43*,-3,-38,x,77*,14,10
Cc1nnn(-c2nonc2N)c1C(=O)N/N=C/c1ccccc1O,i,3,44*,-5,4,0,-17,23*,-9
N#CC(C#N)=C(N)/C(C#N)=C/c1cc(O)c(O)c(O)c1,x,-5,122*,-4,28,22,11,9,57*
O=[N+]([O-])c1ccc(/C=C/C2=NN(c3ccccc3)C(c3ccco3)C2)o1 (stereo unspecified),x,8,62*,4,26,x,42,-3,21*
CCOc1ccccc1N1CC(C(=O)NC2CCCCCC2)CC1=O (stereo unspecified),i,6,-3,-6,-3,x,x,x,x
CC(C)N1C(=O)CCC1C(=O)NCc1ccc(F)cc1Cl (stereo unspecified),i,-5,-6,9,3,3,x,x,x
O=C(CCCN1C(=O)/C(=C\c2ccccc2)SC1=S)N1CCOCC1,i,9,7,-4,3,x,x,x,x
CCOc1ccc(NC(=O)c2sc3nc(C)nc(N4CCOCC4)c3c2C)cc1,i,-6,-1,-8,1,1,x,x,x
CC(=O)c1cc2c(cc1NS(=O)(=O)c1ccccc1Br)OCO2,i,-10,5,-4,-2,-3,x,x,x
COc1cc(-c2nnc(SCc3cc(=O)oc4cc(O)c(O)cc34)o2)cc(OC)c1OC,i,-8,47*,0,-49,9,x,32*,34*
COc1ccc2[nH]c(=O)c(C(c3nnnn3C(C)(C)C)N(Cc3ccco3)CC3CCCO3)cc2c1 (stereo unspecified),i,-9,2,-9,0,-4,x,x,x
SMILES,Rpn11 block,PKA-R1A act,CSN inh,PKA-R2B activ,HNF4A DNA FP,TPT1 inh,CSN deneddyl val,MMP2 cntr CSN,Thrombin counter
O=C(O)CSc1nc2sc3c(c2c(=O)n1Cc1ccccc1)CCCCC3,i,3,0,5,-5,1,x,x,x
O=C(COc1ccc(Cl)cc1Cl)Nc1ccc(C(=O)Nc2ccccc2C(=O)O)cc1,i,-8,52*,-11,-5,-1,75*,20*,6
Cc1ccc(S(=O)c2ccc([N+](=O)[O-])c3nonc23)cc1 (stereo unspecified),i,-5,42*,-5,10,x,83*,-50*,2
CC(C)NC(=O)N(C)C[C@@H]1OCc2cnnn2CCCC(=O)N([C@H](C)CO)C[C@H]1C,i,-8,3,6,5,x,x,x,x
OC(c1cccc(Cl)c1)c1ncc(-c2ccc(C(F)(F)F)cc2)[nH]1 (stereo unspecified),i,x,2,x,1,x,x,x,x
Nc1cccc2c1C(=O)N(C(=O)/C=C/c1cccc(Br)c1)C2=O,i,-8,41*,-5,-10,x,68*,4,46*
Cc1ccc(CNc2ccc(O)cc2)cc1,i,-1,38*,-10,1,x,87*,0,-30
O=C(NCc1ccccc1)C(c1cccc2ccccc12)n1c(=O)c(-c2ccco2)nc2ccccc21 (stereo unspecified),x,x,21,x,26,x,x,x,x
Cc1cccc2c(N=Nc3ccccc3)c(O)[nH]c12,x,12,30,11,72,5,x,x,x
O=C(O)CSc1cc(C(=O)c2ccccc2O)cn2c(=O)c3c4c(sc3nc12)CCCC4,i,-9,43*,3,-31,x,31,42*,-21
Cc1ccc(OCc2cc(C(=O)N3CCCC(O)C3)no2)cn1 (stereo unspecified),i,-13,4,3,-3,0,x,x,x
CCCCn1c(NC(=O)c2ccccc2Cl)c(C#N)c2nc3ccccc3nc21,i,-8,59*,2,64*,16,98*,2,-36
CC1CN=C(N(C(=O)Nc2ccccc2)C(C)C)S1 (stereo unspecified),i,-10,-2,-11,2,1,x,x,x
COc1ccc(CNC(=O)N[C@@H](Cc2c[nH]c3ccccc23)C(=O)O)cc1,i,-4,2,1,-1,0,x,x,x
